Measured values as given in ChEMBL document CHEMBL1137343, “4-arylazo-3,5-diamino-1H-pyrazole CDK inhibitors: SAR study, crystal structure in complex with CDK2, selectivity, and cellular effects” (J Med Chem, 2006).
Calls of active or inactive are those of the source. The calls are words filed in the database; no cut-off is given here.

How the values were obtained:
[1] = target: T1, Cyclin-dependent kinase 2/cyclin E (Homo sapiens, UniProt P24941); assay: Inhibition of CDK2/Cyclin E in presence of 15 uM ATP; type: protein-complex assay
[2] = target: Casein kinase II (Homo sapiens) (UniProt P67870+P68400+P19784); assay: Activity of CK2 at 10 uM; type: protein-complex assay
Method in brief: (§1)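 Radiometric kinase assay at 10 µM inhibitor, run in duplicate. c-Abl, CHK1, GSK3β, p70S6K, PKA and PKBα were run in 8 mM MOPS pH 7.0 with 0.2 mM EDTA. MAPK1 and SAPK2α were run in 25 mM Tris pH 7.5 with 0.02 mM EGTA. CK2 was run in 20 mM HEPES pH 7.6, 0.15 M NaCl, 0.1 mM EDTA, 2 mM DTT and 0.1% Triton X-100. All had 10 mM Mg-acetate, 10 µM ATP, [γ-33P]ATP and a peptide substrate; 40 min; H3PO4 stop; P30 filter; scintillation counting.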

[3] = target: Glycogen synthase kinase-3 beta (Homo sapiens) (UniProt P49841); assay: Activity of GSK3-beta at 10 uM; method in brief: as §1
Glycogen synthase kinase-3 beta (Homo sapiens), sequence (P49841 whole entry, looked up): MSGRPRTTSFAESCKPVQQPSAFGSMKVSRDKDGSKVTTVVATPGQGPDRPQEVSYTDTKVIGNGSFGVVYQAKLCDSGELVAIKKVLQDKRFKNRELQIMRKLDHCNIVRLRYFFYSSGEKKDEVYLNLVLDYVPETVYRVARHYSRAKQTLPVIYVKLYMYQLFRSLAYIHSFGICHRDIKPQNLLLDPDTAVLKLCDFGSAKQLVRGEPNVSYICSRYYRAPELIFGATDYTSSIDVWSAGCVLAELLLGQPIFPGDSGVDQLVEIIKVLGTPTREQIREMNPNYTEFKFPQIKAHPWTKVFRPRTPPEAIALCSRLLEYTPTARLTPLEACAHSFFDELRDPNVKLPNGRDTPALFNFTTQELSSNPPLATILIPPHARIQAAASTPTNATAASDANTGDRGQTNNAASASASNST

[4] = target: Mitogen-activated protein kinase 1 (Homo sapiens) (UniProt P28482); assay: Activity of MAPK1 at 10 uM; method in brief: as §1
Mitogen-activated protein kinase 1 (Homo sapiens), sequence (P28482 whole entry): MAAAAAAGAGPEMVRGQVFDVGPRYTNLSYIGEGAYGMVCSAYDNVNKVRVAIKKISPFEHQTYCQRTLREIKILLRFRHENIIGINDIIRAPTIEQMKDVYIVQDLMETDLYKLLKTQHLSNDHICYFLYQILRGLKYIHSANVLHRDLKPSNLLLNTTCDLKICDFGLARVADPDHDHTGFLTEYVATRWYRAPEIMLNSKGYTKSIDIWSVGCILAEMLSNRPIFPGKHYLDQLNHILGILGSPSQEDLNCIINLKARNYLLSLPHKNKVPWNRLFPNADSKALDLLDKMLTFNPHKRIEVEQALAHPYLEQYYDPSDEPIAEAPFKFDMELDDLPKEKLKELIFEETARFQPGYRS

[5] = target: Ribosomal protein S6 kinase (P70S6K) (Homo sapiens) (UniProt Q9UBS0+P23443); assay: Activity of P70S6K at 10 uM; type: protein-complex assay; method in brief: as §1
[6] = target: cAMP-dependent protein kinase (PKA) (Homo sapiens) (UniProt P22694+P17612+P22612); assay: Activity of PKA at 10 uM; type: protein assay; method in brief: as §1
[7] = target: RAC-alpha serine/threonine-protein kinase (Homo sapiens) (UniProt P31749); assay: Activity of PKBalpha at 10 uM; method in brief: as §1
RAC-alpha serine/threonine-protein kinase (Homo sapiens), sequence (P31749 whole entry): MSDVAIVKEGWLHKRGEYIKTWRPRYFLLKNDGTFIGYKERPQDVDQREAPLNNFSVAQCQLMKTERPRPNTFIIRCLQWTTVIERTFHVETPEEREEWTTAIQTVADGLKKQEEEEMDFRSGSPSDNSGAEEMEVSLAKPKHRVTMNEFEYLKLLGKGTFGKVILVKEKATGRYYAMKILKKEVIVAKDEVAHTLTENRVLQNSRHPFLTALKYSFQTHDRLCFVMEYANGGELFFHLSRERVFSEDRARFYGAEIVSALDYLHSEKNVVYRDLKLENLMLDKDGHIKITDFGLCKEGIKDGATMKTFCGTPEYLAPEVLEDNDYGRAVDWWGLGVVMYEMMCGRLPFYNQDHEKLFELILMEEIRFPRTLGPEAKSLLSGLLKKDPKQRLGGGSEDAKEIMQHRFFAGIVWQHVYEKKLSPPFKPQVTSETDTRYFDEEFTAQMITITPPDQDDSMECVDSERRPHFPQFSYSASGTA

[8] = target: Mitogen-activated protein kinase 14 (Homo sapiens) (UniProt Q16539); assay: Activity of SAPK2-alpha at 10 uM; method in brief: as §1
Mitogen-activated protein kinase 14 (Homo sapiens), sequence (Q16539 whole entry): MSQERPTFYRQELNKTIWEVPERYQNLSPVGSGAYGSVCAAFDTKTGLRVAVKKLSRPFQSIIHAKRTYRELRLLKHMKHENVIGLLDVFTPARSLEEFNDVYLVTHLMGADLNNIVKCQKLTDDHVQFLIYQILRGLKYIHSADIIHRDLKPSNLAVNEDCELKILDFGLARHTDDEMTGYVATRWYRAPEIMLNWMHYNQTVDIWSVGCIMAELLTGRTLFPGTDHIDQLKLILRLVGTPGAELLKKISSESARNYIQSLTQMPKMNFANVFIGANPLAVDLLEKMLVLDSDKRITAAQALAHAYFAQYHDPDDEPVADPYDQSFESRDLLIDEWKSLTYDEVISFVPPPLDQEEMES

HT-29 [9] = assay: Cell cycle arrest in HT29 cells by accumulation at G0/G1 phase at 50 uM after 3 hrs; type: functional, Homo sapiens
Method in brief: (§2)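 Subconfluent, asynchronous HT-29 cells were treated 3, 6 or 12 h, then pulsed with 10 µM BrdU for 30 min at 37 °C. Cells were fixed in ice-cold 70% ethanol, DNA denatured in 2 M HCl and neutralised with borate. Staining used FITC anti-BrdU, then propidium iodide (0.1 mg/mL) with RNase A. Analysis by flow cytometry with 488 nm laser.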

HT-29 [10] = assay: Cell cycle arrest in HT29 cells by accumulation at S phase at 50 uM after 3 hrs; type: functional, Homo sapiens; method in brief: as §2
HT-29 [11] = assay: Cell cycle arrest in HT29 cells by accumulation at G2/M phase at 50 uM after 3 hrs; type: functional, Homo sapiens; method in brief: as §2
HT-29 [12] = assay: Cell cycle arrest in HT29 cells by accumulation at G0/G1 phase at 50 uM after 6 hrs; type: functional, Homo sapiens; method in brief: as §2
HT-29 [13] = assay: Cell cycle arrest in HT29 cells by accumulation at S phase at 50 uM after 6 hrs; type: functional, Homo sapiens; method in brief: as §2
HT-29 [14] = assay: Cell cycle arrest in HT29 cells by accumulation at G2/M phase at 50 uM after 6 hrs; type: functional, Homo sapiens; method in brief: as §2
MCF7 [15] = assay: Viability of MCF7 cells at 100 uM; type: functional, Homo sapiens
Method in brief: (§3)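 Cells grown in DMEM with 10% FCS and 4 mM glutamine at 37 °C, plated in 96-well format, preincubated 12 h, then exposed 72 h. Live cells measured by Calcein AM (1 h) fluorescence at 485/538 nm; % viable cells given at 100 µM compound.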

HOS = assay: Viability of HOS cells at 100 uM; type: functional, Homo sapiens; method in brief: as §3
K562 = assay: Viability of K562 cells at 100 uM; type: functional, Homo sapiens; method in brief: as §3
[16] = target: T1, Cyclin-dependent kinase 2/cyclin E; assay: Inhibition of CDK2/Cyclin E; type: protein-complex assay; conditions: read-out: Ki app
Method in brief: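 CDK2-cyclin E made in Sf9 insect cells co-infected with baculoviral constructs, purified on NiNTA. Assayed with 1 mg/mL histone H1, 15 µM ATP plus 0.05 µCi [γ-33P]ATP, in 50 mM HEPES, 10 mM MgCl2, 5 mM EGTA, 10 mM 2-glycerolphosphate, 1 mM NaF, 1 mM DTT, pH 7.4. Activity expressed as percentage of maximum; IC50 taken from dose-response curves.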

[17] = target: Cyclin-dependent kinase 1/cyclin B (Homo sapiens, UniProt P06493); assay: Inhibition of CDK1/Cyclin B in presence of 100 uM ATP; type: protein-complex assay
[18] = target: Cyclin-dependent kinase 2/cyclin A (Homo sapiens, UniProt P24941); assay: Inhibition of CDK2/Cyclin A in presence of 100 uM ATP; type: protein-complex assay
[19] = target: Cyclin-dependent kinase 2/cyclin E (Homo sapiens) (UniProt P24864+P24941+O96020); assay: Activity of CDK2/Cyclin E at 10 uM; type: protein-complex assay
HT-29 [20] = assay: Inhibition of GAPDH mRNA synthesis in HT29 cells measured as number of copies per 10^6 cells by RT PCR at 50 uM after 3 hrs; type: functional, Homo sapiens
Method in brief: (§4)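 HT-29 cells (5 × 10⁶) treated for 3, 6 or 12 h; total RNA extracted with TRI reagent, 3 µg reverse transcribed with random primers and M-MLV RT (42 °C, 60 min). Absolute transcript copies quantified by TaqMan real-time PCR, 50 cycles, against diluted gene-specific amplicon standards (30–1 000 000 copies); duplicate PCR per sample; values are means of four determinations ± SD.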

HT-29 [21] = assay: Inhibition of CEA mRNA synthesis in HT29 cells measured as number of copies per 10^6 cells by RT PCR at 50 uM after 6 hrs; type: functional, Homo sapiens
Method in brief: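 HT-29 cells were treated 3, 6 or 12 h; total RNA extracted with TRI reagent. 3 µg RNA reverse-transcribed with random primers and M-MLV RT at 42 °C for 60 min. CEA transcripts quantified by TaqMan real-time PCR: 50 cycles of 95 °C 15 s and 65 °C 15 s. Absolute copies came from amplicon standards of 30 to 10^6 copies, expressed per 10^6 cells. Samples run in duplicate PCR; values average of four determinations ± SD.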

HT-29 [22] = assay: Inhibition of EpCAM mRNA synthesis in HT29 cells measured as number of copies per 10^6 cells by RT PCR at 50 uM after 12 hrs; type: functional, Homo sapiens; method in brief: as §4
HT-29 [23] = assay: Cell cycle arrest in HT29 cells by accumulation at S phase at 50 uM after 12 hrs; type: functional, Homo sapiens; method in brief: as §2
MCF7 [24] = assay: Decrease in pRb phosphorylation in MCF7 cells after 24 hrs at 25 uM; type: functional, cell-based; conditions: Homo sapiens
Method in brief: (§5)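 MCF7 cells were treated 24 h, lysed in Laemmli buffer and run on 10% SDS-PAGE. Proteins were blotted to nitrocellulose; loading checked with Ponceau-S; blocked with 5% milk in PBS-Tween. Specific antibodies applied overnight (pRb phosphosites Ser780, Ser807, Thr821; p53; p21WAF1), then peroxidase secondary at 1:2000 with ECL detection.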

MCF7 [25] = assay: Increase in p53 expression level in MCF7 cells at 50 uM after 24 hrs; type: functional, cell-based; conditions: Homo sapiens; method in brief: as §5
MCF7 [26] = assay: Increase in p53 expression level in MCF7 cells at 100 uM after 24 hrs; type: functional, cell-based; conditions: Homo sapiens; method in brief: as §5
MCF7 [27] = assay: Increase in p21 WAF1 expression level in MCF7 cells at 50 uM after 24 hrs; type: functional, cell-based; conditions: Homo sapiens; method in brief: as §5

Structure (SMILES): Nc1n[nH]c(N)c1/N=N/c1ccc(O)cc1
- IC50 [1]: 3.5 µM
- residual activity [2]: 65%
- residual activity [3]: 81%
- residual activity [4]: 99%
- residual activity [5]: 51%
- residual activity [6]: 67%
- residual activity [7]: 100%
- residual activity [8]: 82%
- Activity (HT-29 [9]): 32.9%
- Activity (HT-29 [10]): 55.7%
- Activity (HT-29 [11]): 11.4%
- Activity (HT-29 [12]): 35.9%
- Activity (HT-29 [13]): 54.2%
- Activity (HT-29 [14]): 9.9%
- Activity (MCF7 [15]): 20%
- Activity (HOS): 22%
- Activity (K562): 23%
- Ki [16]: 13.3 µM
- IC50 [17]: 44 µM
- IC50 [18]: 69 µM
- residual activity [19]: 31%
- Activity (HT-29 [20]): 3342533
- Activity (HT-29 [21]): 22620
- Activity (HT-29 [22]): 2951620
- Activity (HT-29 [23]): 66%
- Activity (MCF7 [24]): Active
- Activity (MCF7 [25]): Active
- Activity (MCF7 [26]): Active
- Activity (MCF7 [27]): Active
